Measured values gathered from unrelated publications.
Compare with care: the assays were run in different laboratories.
Target: Serine/threonine-protein kinase PLK3 (PLK3, Homo sapiens, UniProt Q9H4B4)

Structure (SMILES) | effect on | action | method | concentration | measurement | result
FC(F)(F)c1ccc2c(c1)nc(-c1cccnc1)n2C1CC1 | cell-free assay |  | competition with immobilised ligand | 1 µM | remaining binding | 100%
Cc1ccc(C(=O)NCc2ccsc2)cc1C#Cc1cn(C(C)C)c2ncnc(N)c12 | enzyme activity | inhibitor |  | 1 µM | activity vs control | 118%
CC/C(=N\NC(=O)NCc1cccc(O)c1)c1ccc(O)c(C)c1O | enzyme activity | inhibitor |  | 0.1 µM | inhibition | 2.5%
O=C(NC[C@@H]1[C@H]2CN(C(=O)OCc3cc(C(F)(F)F)cc(C(F)(F)F)c3)C[C@@H]12)c1ccc2[nH]nnc2c1 | cell-free assay |  | competition with immobilised ligand | 1 µM | remaining binding | 89%
Cc1ccc(Nc2nccc(N(C)c3ccc4c(C)n(C)nc4c3)n2)cc1S(N)(=O)=O | enzyme activity | inhibitor |  | 0.3 µM | inhibition | -9%
COc1ccc2c(O[C@@H]3C[C@H]4C(=O)N[C@]5(C(=O)O)CC5/C=C\CCCCC[C@H](NC(=O)OC5CCCC5)C(=O)N4C3)cc(-c3csc(NC(=O)C(C)C)n3)nc2c1C (stereo partly shown) | cell-free assay |  | competition with immobilised ligand | 1 µM | remaining binding | 79%
CNC(=O)c1cc(Oc2ccc(NC(=O)Nc3ccc(Cl)c(C(F)(F)F)c3)cc2)ccn1 | enzyme activity | inhibitor |  | 10 µM | inhibition | -14%
CCCOc1ccc([C@H]2[C@H](C(=O)O)[C@@H](c3ccc4c(c3)OCO4)CN2CC(=O)Nc2c(CC)cccc2CC)cc1 | cell-free assay |  | competition with immobilised ligand | 1 µM | remaining binding | 83%
CCCOc1ccc(OC)c(F)c1C(=O)c1ccc(C(=O)N[C@@H]2CNC[C@H]2NC(=O)c2ccc3[nH]ncc3c2)cc1 | enzyme activity | inhibitor |  | 10 µM | remaining activity | 119%
COc1cc(Cl)c(C(=O)N[C@@H](CN[C@H]2CC[C@@H](N)CC2)Cc2ccc(C#N)cc2)cc1-c1ccc(CN[C@H](C)c2ccc(C)cc2)o1 | enzyme activity | inhibitor |  | 1 µM | remaining activity | 105%
CCN(CC)c1ccc(C2=NNC(=O)CC2C)cc1[N+](=O)[O-] (stereo not shown) | enzyme activity | inhibitor |  | 10 µM | remaining activity | 104%
COc1cc(-c2cc(-c3ccc(N4CCNCC4)cc3)cnc2C)cc(OC)c1OC | enzyme activity | inhibitor |  | 0.1 µM | inhibition | 4%
CCN(CC)CCNC(=O)c1c(C)[nH]c(/C=C2\C(=O)Nc3ccc(F)cc32)c1C | enzyme activity | inhibitor |  | 10 µM | inhibition | -4%
CS(=O)(=O)Nc1cccc(-c2csc(NC(=O)CSc3nc4nccnc4c(=O)n3CCc3ccccc3)n2)c1 | enzyme activity | inhibitor |  | 10 µM | inhibition | 6%
C[C@@]1(Cc2ccc(C#N)cc2)C(=O)N(c2cc(Cl)cc(Cl)c2)c2ncc(C(=O)NC3(c4nc(C5CCC5)no4)CC3)n21 | cell-free assay |  | competition with immobilised ligand | 1 µM | remaining binding | 100%
COc1cc2ncnc(Nc3ccc(Oc4ccccc4)cc3C)c2cc1OC | enzyme activity | inhibitor |  | 1 µM | inhibition | -1%
CCOc1cc(-c2nncn2C)ccc1Nc1ncc2cc(C)nc(NCC(C)(C)C)c2n1 | enzyme activity | inhibitor | FRET | 1 µM | inhibition | 19%
O=C(Nc1cnn(-c2csc(C(=O)NC3COC3)c2)c1)Nc1ccccc1Cl | enzyme activity | inhibitor |  | 5 µM | remaining activity | 96.1%
CSc1cccnc1N1CCN(Cc2nc3ccccc3[nH]2)CC1 | cell-free assay |  | competition with immobilised ligand | 1 µM | remaining binding | 80%
Cc1ccc(C(=O)Nc2ccc(CN3CCN(C)CC3)c(C(F)(F)F)c2)cc1C#Cc1cnc2cccnn12 | enzyme activity | inhibitor |  | 23.5 nM | remaining activity | 89%
CNC(=O)Nc1ccc2c(c1)[C@@]1(CC2)OC(=O)N(CC(=O)N(Cc2ccc(F)cc2)[C@@H](C)C(F)(F)F)C1=O | cell-free assay |  | competition with immobilised ligand | 1 µM | remaining binding | 84%
O=C1Nc2ccc(Cl)cc2C1=Cc1cc(Cl)c(O)c(Cl)c1 | cell-free assay |  |  | 0.5 µM | remaining signal | 98.2%
CCS(=O)(=O)c1cc2cc(C[C@@](O)(CC(C)(C)c3ccc(F)cc3C(N)=O)C(F)(F)F)[nH]c2cn1 | cell-free assay |  | competition with immobilised ligand | 1 µM | remaining binding | 99%
N#CCCc1ccc2c(c1)-c1[nH]c3ccc([N+](=O)[O-])cc3c1CC(=O)N2 | cell-free assay |  |  | 0.5 µM | remaining signal | 99.7%
Cc1ccc(NC(=O)c2ccc(C)c(C(F)(F)F)c2)cc1C#Cc1nn(C2CCC(O)CC2)c2ncnc(N)c12 (stereo not shown) | cell-free assay |  |  | 10 µM | remaining signal | 93%
